Experimental data published in ChEMBL document CHEMBL2401617, “Synthesis and biological evaluation of some novel thiazole compounds as potential anti-inflammatory agents” (2013).
Converted amounts (≈) assume the structure as drawn.

How the values were obtained:
Format in all cases: functional
Serratia marcescens [1] = assay: Antibacterial activity against Serratia marcescens IMRU 70 assessed as growth inhibition after 24 hrs by Kirby-Bauer disc diffusion method
In short: (§1)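 Modified Kirby-Bauer disc diffusion on Mueller-Hinton agar spread with broth culture at about 10^8 cells/ml. Blank 8.0 mm paper discs were impregnated with test solution. Ampicillin discs at the same concentration and solvent served as positive control, and solvent discs as negative control. Plates were incubated at 35–37 °C, and inhibition-zone diameter (mm) was read at 24 h by caliper. % activity index = zone relative to ampicillin.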

Staphylococcus aureus [2] = assay: Antibacterial activity against Staphylococcus aureus NCTC 7447 assessed as growth inhibition after 24 hrs by Kirby-Bauer disc diffusion method relative to ampicillin; design: concentration or dose not given beside the values; in short: as §1
Bacillus cereus [3] = assay: Antibacterial activity against Bacillus cereus NCTC 14579 assessed as growth inhibition after 24 hrs by Kirby-Bauer disc diffusion method; in short: as §1
Proteus mirabilis [4] = assay: Antibacterial activity against Proteus mirabilis NCTC 289 assessed as growth inhibition after 24 hrs by Kirby-Bauer disc diffusion method relative to ampicillin; design: concentration or dose not given beside the values; in short: as §1
Bacillus cereus [5] = assay: Antibacterial activity against Bacillus cereus NCTC 14579 assessed as growth inhibition after 24 hrs by Kirby-Bauer disc diffusion method relative to ampicillin; in short: as §1
Proteus mirabilis [6] = assay: Antibacterial activity against Proteus mirabilis NCTC 289 assessed as growth inhibition after 24 hrs by Kirby-Bauer disc diffusion method; in short: as §1
Serratia marcescens [7] = assay: Antibacterial activity against Serratia marcescens IMRU 70 assessed as growth inhibition after 24 hrs by Kirby-Bauer disc diffusion method relative to ampicillin; design: concentration or dose not given beside the values; in short: as §1
Rattus norvegicus [8] = assay: Antiinflammatory activity in albino Wistar rat assessed as inhibition of carrageenan-induced paw oedema at 50 mg/kg, po administered 1 hr prior to carrageenan challenge measured at 1 hr post carrageenan challenge by plethysmometeric analysis relative to control
In short: (§2)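 Albino Wistar rats of either sex (130–150 g), 6 per group, fasted 12 h with water ad libitum. Test compounds were given orally at 50 mg/kg as DMSO solution; controls received 1 ml 20% v/v DMSO. One hour later, 0.1 ml 1% w/v carrageenan in 0.9% saline was injected into the left hind paw plantar region. Plethysmometer volume was read at 0 and 1–4 h. % inhibition = [1 − (Vt/Vc)] × 100.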

Rattus norvegicus [9] = assay: Antiinflammatory activity in albino Wistar rat assessed as inhibition of carrageenan-induced paw oedema at 50 mg/kg, po administered 1 hr prior to carrageenan challenge measured at 4 hrs by plethysmometeric analysis relative to control; in short: as §2
Rattus norvegicus [10] = assay: Antiinflammatory activity in albino Wistar rat assessed as inhibition of carrageenan-induced paw oedema at 50 mg/kg, po administered 1 hr prior to carrageenan challenge measured at 3 hrs by plethysmometeric analysis relative to control; in short: as §2
Rattus norvegicus [11] = assay: Antiinflammatory activity in albino Wistar rat assessed as inhibition of carrageenan-induced paw oedema at 50 mg/kg, po administered 1 hr prior to carrageenan challenge measured at 2 hrs by plethysmometeric analysis relative to control; in short: as §2
Staphylococcus aureus [12] = assay: Antibacterial activity against Staphylococcus aureus NCTC 7447 assessed as growth inhibition after 24 hrs by Kirby-Bauer disc diffusion method; in short: as §1
Staphylococcus aureus [13] = assay: Antibacterial activity against Staphylococcus aureus NCTC 7447 assessed as growth inhibition by disc diffusion method

Row | Structure (SMILES) | diameter of the inhibition zone (DIZ) (Serratia marcescens [1]) [mm] | Activity_index (Staphylococcus aureus [2]) [%] | diameter of the inhibition zone (DIZ) (Bacillus cereus [3]) [mm] | Activity_index (Proteus mirabilis [4]) [%] | Activity_index (Bacillus cereus [5]) [%] | diameter of the inhibition zone (DIZ) (Proteus mirabilis [6]) [mm] | Activity_index (Serratia marcescens [7]) [%] | inhibition in vivo at 50 mg/kg (Rattus norvegicus [8]) [%] | inhibition in vivo at 50 mg/kg (Rattus norvegicus [9]) [%] | inhibition in vivo at 50 mg/kg (Rattus norvegicus [10]) [%] | inhibition in vivo at 50 mg/kg (Rattus norvegicus [11]) [%] | diameter of the inhibition zone (DIZ) (Staphylococcus aureus [12]) [mm] | MIC (Staphylococcus aureus [13]) [µg/mL]
1 | Nc1nc(-c2ccc(N3CCOCC3)cc2)cs1 | 3 | 20.83 | 4 | 9.52 | 17.39 | 2 | 15.72 | -17 | 86.8 | 75.3 | 31.7 | 5 | –
2 | C/C(=N\NC1=NC(=O)C(C)S1)c1ccc(N2CCOCC2)cc1 (centres undefined) | 2 | 20.83 | 5 | 9.52 | 21.74 | 2 | 10.52 | – | – | – | – | 5 | –
3 | C/C(=N\NC1=NCC(=O)S1)c1ccc(N2CCOCC2)cc1 | 3 | 20.83 | 4 | 9.52 | 16.67 | 2 | 15.72 | 29.5 | 78.2 | 63.4 | 28.6 | 5 | –
4 | C/C(=N\Nc1nc(C)cs1)c1ccc(N2CCOCC2)cc1 | 2 | 20.83 | 3 | 9.52 | 13.04 | 2 | 15.72 | – | – | – | – | 5 | –
5 | C/C(=N\Nc1nc(-c2ccccc2)cs1)c1ccc(N2CCOCC2)cc1 | 2 | 16.67 | 4 | 14.28 | 17.39 | 3 | 15.72 | -1.6 | 79.1 | 62.2 | 35 | 4 | –
6 | C/C(=N\NC1=NC(=N)CS1)c1ccc(N2CCOCC2)cc1 | 3 | 20.83 | 4 | 9.52 | 17.39 | 2 | 15.72 | – | – | – | – | 5 | –
7 | C/C(=N\NC(=O)CC#N)c1ccc(N2CCOCC2)cc1 | 2 | 75 | 4 | 14.28 | 17.39 | 3 | 15.72 | – | – | – | – | 18 | 40 (≈ 140 µM)
8 | C/C(=N/NC(=O)/C(C#N)=C1/SC=C(c2ccccc2)N1c1ccccc1)c1ccc(N2CCOCC2)cc1 | 3 | 20.83 | 4 | 9.52 | 17.39 | 2 | 15.72 | – | – | – | – | 5 | –
9 | CC1=C(O)N(c2ccccc2)/C(=C(/C#N)C(=O)N/N=C(/C)c2ccc(N3CCOCC3)cc2)S1 | 3 | 20.83 | 3 | 14.28 | 13.04 | 3 | 15.72 | – | – | – | – | 5 | –
10 | C/C(=N/NC(=O)c1sc(=S)n(-c2ccccc2)c1N)c1ccc(N2CCOCC2)cc1 | 2 | 16.67 | 3 | 9.52 | 13.04 | 2 | 15.72 | – | – | – | – | 4 | –
11 | C/C(=N/NC(=O)c1sc(=S)n(-c2ccc3ccccc3c2)c1N)c1ccc(N2CCOCC2)cc1 | 2 | 20.83 | 3 | 9.52 | 13.04 | 2 | 15.72 | – | – | – | – | 5 | –
12 | Cc1ccc(/C=N/c2nc(-c3ccc(N4CCOCC4)cc3)cs2)cc1 | 3 | 16.67 | 4 | 9.52 | 17.39 | 2 | 15.72 | – | – | – | – | 4 | –
13 | CC(=O)N(C(C)=O)c1nc(-c2ccc(N3CCOCC3)cc2)cs1 | 2 | 20.83 | 4 | 14.28 | 17.39 | 3 | 15.72 | – | – | – | – | 5 | –
14 | C/C(=N/c1nc(-c2ccccc2)cs1)c1ccc(N2CCOCC2)cc1 | 2 | 20.83 | 4 | 14.28 | 17.39 | 3 | 15.72 | 27.2 | 81.6 | 59.8 | 22.9 | 5 | –
15 | C/C(=N\N=C1/N=C2OC(=O)C=C2S1)c1ccc(N2CCOCC2)cc1 | 3 | 20.83 | 4 | 9.52 | 17.39 | 2 | 15.72 | 23.3 | 85 | 75.7 | 50.6 | 5 | –
16 | C/C(=N\NC1=NC(=O)CS1)c1ccc(N2CCOCC2)cc1 | 3 | 16.67 | 4 | 14.28 | 17.39 | 3 | 15.72 | -58.6 | 35.7 | 29 | -8 | 4 | –
17 | C/C(=N\N=C(\N)S)c1ccc(N2CCOCC2)cc1 | 3 | 16.67 | 4 | 9.52 | 17.39 | 2 | 15.72 | -35 | 83.6 | 55.7 | 23 | 4 | –
18 | CC1(C)S[C@@H]2[C@H](NC(=O)[C@H](N)c3ccccc3)C(=O)N2[C@H]1C(=O)O [AMPICILLIN] | 21 | – | 23 | – | – | 21 | – | – | – | – | – | 24 | –
